# Where no end group is shown, it is not given here.
# Assays:
# [1] = Metabolic stability in human plasma; format: in vitro ADME
# Method in brief: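 Test compound (100 μM stock in methanol) added to 1 μM final in plasma or brain homogenate (1:3 brain:PBS, w/v) and incubated at room temperature. Sampled at 15 and 30 min and 1, 2 and 4 h; time-zero samples pre-quenched with methanol. Proteins were methanol-precipitated; supernatant evaporated, reconstituted in 0.1% formic acid and analysed by LC/MS/MS. Duplicates per time point; results expressed as % of time 0.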
# [2] = Radiolabel distribution study of 3H-P8 after IV or IN delivery; format: in vivo; conditions: rat
# Method in brief: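 Adult male SD rats (n = 6/route) were anaesthetised with ketamine/xylazine/acepromazine. They received 0.5 mg test compound plus 60 μCi tritiated label in 60 μL over 18 min, either by IV infusion or by IN drops to alternating nares every 2 min while supine. Blood was drawn 10 and 20 min after dosing ended. At 30 min: cardiac puncture, saline perfusion, then tissue scintillation counting. Concentrations were derived from DPM, tissue weight and specific activity; values beyond 2 SD were excluded as outliers.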
sequence,measurement,setting,value
"DEEEDEEL [P8, DEEEDEEL]",half-life,[1],> 2 h
same,"remaining at 2 h, 1 μM",[1],63.1%
same,"improvement of brain targeting, IN compared to IV delivery",[2],approximately 4 fold

# — paper PMC6218153 (Journal of Alzheimer's Disease Reports, 2018)
